Experimental data as given in ChEMBL document CHEMBL3098028, “Synthesis and in vitro and in vivo pharmacological evaluation of new 4-aminoquinoline-based compounds” (ACS Med Chem Lett, 2013).

Columns and labels:
Cytochrome P450 2B6 = molecular target: T1, Cytochrome P450 2B6 (Homo sapiens, UniProt P20813); test: Inhibition of CYP2B6 in human liver microsomes assessed as bupropion hydroxylation after 20 mins by LC-MS/MS analysis; assay type: ADME
T1 sequence (P20813 whole entry): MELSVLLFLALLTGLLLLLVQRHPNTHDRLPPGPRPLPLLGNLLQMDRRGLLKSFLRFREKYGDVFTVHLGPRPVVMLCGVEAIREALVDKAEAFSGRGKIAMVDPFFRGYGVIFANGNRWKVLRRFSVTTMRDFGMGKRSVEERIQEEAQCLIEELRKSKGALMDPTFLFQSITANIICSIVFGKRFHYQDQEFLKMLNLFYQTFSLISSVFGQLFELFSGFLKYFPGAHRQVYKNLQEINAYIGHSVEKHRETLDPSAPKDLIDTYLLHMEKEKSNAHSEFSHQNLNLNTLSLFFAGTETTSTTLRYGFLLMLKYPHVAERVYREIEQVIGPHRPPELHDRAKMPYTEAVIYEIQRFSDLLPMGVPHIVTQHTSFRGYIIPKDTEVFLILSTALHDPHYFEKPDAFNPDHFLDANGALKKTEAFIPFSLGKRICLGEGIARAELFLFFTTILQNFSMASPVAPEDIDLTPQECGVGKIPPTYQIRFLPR

[1] = Kinetic solubility of the compound in 0.01 M HCl at pH 2 after 2 hrs by HPLC analysis; assay type: physicochemical; conditions: read-out: Kinetic_solubility
Liver microsome = test: Drug metabolism in rat liver microsomes assessed as 2-(5-((4-chlorophenyl)(2-(7-chloroquinolin-4-ylamino)ethylamino)methyl)-1H-tetrazol-1-yl)-2-methylpropan-1-ol level at 5 uM after 1 hr by LC-MS/MS analysis; assay type: ADME
Cytochrome P450 1A2 = molecular target: T2, Cytochrome P450 1A2 (Homo sapiens, UniProt P05177); test: Inhibition of CYP1A2 in human liver microsomes assessed as phenacetin O-deethylation after 20 mins by LC-MS/MS analysis; assay type: ADME
T2 sequence (P05177 whole entry): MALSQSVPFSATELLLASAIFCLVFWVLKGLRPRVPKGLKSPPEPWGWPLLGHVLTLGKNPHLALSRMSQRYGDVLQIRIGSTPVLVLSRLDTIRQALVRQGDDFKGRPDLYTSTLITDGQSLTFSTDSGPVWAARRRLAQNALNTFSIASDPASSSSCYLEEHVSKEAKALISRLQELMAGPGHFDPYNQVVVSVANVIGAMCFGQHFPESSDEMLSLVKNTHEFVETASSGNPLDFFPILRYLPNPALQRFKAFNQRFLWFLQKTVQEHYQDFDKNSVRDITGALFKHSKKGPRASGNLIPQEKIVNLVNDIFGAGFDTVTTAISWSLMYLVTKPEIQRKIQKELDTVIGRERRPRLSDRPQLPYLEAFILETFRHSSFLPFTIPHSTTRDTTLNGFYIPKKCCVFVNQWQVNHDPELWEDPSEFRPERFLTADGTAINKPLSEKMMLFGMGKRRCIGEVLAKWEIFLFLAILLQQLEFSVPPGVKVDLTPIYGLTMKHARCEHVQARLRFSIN

Plasmodium falciparum = test: Antiplasmodial activity against chloroquine-sensitive Plasmodium falciparum 3D7 after 24 hrs by [3H]hypoxanthine incorporation assay; assay type: functional, organism-based
Outline: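 Antiplasmodial testing was done at the Swiss Tropical and Public Health Institute. Chloroquine, the reference drug, was tested as its diphosphate salt.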

With `CC(C)(C)n1nnnc1C(NCCNc1ccnc2cc(Cl)ccc12)c1ccc(Cl)cc1` (stereo not given) the IC50 (Cytochrome P450 2B6) was > 20 µM, the solubility kinetic at 2 h [1] was > 200 µM and the Drug metabolism (Liver microsome) was “Active”. For the same compound, the IC50 (Cytochrome P450 1A2) was > 20 µM and the IC50 (Plasmodium falciparum) was 0.002 µM.
